Experimental data: PMC3673019 (Biochemistry, 2012)
“Also recorded” adds a separate entry of the source. Where two headings read alike, the source gives them in different places. Each block holds one compound with its values, some of them ahead of it.

How the values were obtained:
eEF-2K [1] = target: T1, eEF-2K (Homo sapiens, UniProt O00418); type: biochemical
[2] = cited from earlier work
A549 lung cancer cells = test: Western blot of phospho-eEF2; type: cell-based; details: 4 µM NH125, 0–12 h
[3] = tested on: H1299, PC3, HeLa, H460 and C6 cell lines; details: NH125 for 6 hours; cited from earlier work
ERK2 = ERK2 (Homo sapiens, UniProt P28482); test: Dose-response inhibition assay against ERK2; type: biochemical
How it was run: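 Radiometric kinase assay: 2 nM ERK2, 500 µM [γ-32P]-ATP, 20 µM Ets1 substrate, test compound 0–500 µM. IC50 and Hill coefficient came from a dose-response equation fit.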

GST-eEF-2K = details: in vitro kinase assay; cited from earlier work
[4] = tested on: eEF2 phosphorylation in the hippocampus; details: 5 mg/kg, 30 minutes, mice; cited from earlier work
[5] = tested on: MDA-MB-231 breast cancer cells; test: Western blot of phospho-eEF2; type: cell-based; details: 4 µM NH125, 0–12 h
[6] = tested on: human microvascular endothelial cells (HMVECs); details: 200 nM NH125, 2 hour pre-incubation; cited from earlier work
cancer cell lines = details: read-out: EC50, decrease of viability; a number of cancer cell lines; cited from earlier work
eEF-2K [7] = target: T1, eEF-2K; test: Phosphorylation of wheat germ EF2 by eEF-2K in vitro; type: biochemical
TRPM7 = target: T2, TRPM7 (Homo sapiens, UniProt Q96QT4); test: Dose-response inhibition assay against TRPM7; type: biochemical; details: 25 nM TRPM7, 500 µM ATP (data not shown)
T2 sequence (Q96QT4 1551-1830): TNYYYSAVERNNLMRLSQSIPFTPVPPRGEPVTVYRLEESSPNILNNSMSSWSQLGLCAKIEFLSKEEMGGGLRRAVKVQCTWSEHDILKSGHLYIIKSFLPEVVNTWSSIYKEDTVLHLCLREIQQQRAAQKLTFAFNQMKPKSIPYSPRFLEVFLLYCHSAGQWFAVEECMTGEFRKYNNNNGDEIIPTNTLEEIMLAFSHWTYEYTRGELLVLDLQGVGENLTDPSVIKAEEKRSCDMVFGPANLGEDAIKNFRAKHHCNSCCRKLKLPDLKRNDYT

HEK-293T cells = test: Western blot of phospho-eEF2; type: cell-based; details: 4 µM NH125, 0–12 h
eEF-2K [8] = target: T1, eEF-2K; test: Dose-response inhibition of Pep-S phosphorylation by NH125; type: biochemical; details: in the presence of 0.1% triton X-100
C6 glioma cells = details: 1 µM NH125, 12 hours; cited from earlier work
eEF-2K [9] = details: cited from earlier work
[10] = varied ATP 12.5–125 µM, fixed Pep-S 50 µM

T1 sequence (O00418 whole entry): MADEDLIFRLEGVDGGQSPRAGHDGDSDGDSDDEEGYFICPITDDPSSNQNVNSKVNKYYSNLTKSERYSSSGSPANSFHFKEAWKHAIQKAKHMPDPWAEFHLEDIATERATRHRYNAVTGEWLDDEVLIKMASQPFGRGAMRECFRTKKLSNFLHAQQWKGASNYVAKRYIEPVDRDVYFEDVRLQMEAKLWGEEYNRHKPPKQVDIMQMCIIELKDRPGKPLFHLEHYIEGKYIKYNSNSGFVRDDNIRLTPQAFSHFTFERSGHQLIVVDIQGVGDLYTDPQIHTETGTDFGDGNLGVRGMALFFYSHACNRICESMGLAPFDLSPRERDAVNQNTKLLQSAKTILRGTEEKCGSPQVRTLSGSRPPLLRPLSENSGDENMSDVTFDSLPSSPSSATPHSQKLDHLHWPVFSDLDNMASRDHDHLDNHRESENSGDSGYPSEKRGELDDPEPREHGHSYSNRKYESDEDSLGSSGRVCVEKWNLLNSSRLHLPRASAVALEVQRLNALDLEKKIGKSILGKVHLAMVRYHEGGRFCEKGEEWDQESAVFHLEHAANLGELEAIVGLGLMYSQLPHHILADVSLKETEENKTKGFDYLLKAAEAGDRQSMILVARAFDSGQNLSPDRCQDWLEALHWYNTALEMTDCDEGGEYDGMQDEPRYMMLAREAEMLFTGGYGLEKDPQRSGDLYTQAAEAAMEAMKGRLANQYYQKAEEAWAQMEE
Chain of ERK2 (P28482 whole entry, species assumed): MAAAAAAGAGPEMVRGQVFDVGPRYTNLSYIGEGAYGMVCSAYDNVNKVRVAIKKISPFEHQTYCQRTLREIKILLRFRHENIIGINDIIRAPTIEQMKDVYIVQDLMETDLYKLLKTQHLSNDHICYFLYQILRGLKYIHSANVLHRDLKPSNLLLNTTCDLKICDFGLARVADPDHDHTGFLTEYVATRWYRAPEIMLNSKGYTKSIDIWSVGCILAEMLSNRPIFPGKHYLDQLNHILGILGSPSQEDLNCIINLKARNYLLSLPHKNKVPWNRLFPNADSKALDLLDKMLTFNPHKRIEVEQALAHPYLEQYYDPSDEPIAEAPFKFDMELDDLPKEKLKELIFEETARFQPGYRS

Compound: Nc1ncnc2c1ncn2[C@@H]1O[C@H](COP(=O)(O)OP(=O)(O)O)[C@@H](O)[C@H]1O [ADP, adenosine diphosphate]
Mechanism of inhibition (eEF-2K [1]; [10]): Competitive ^d
Mechanism of inhibition (eEF-2K [1]; varied Pep-S, fixed ATP 50 µM): Mixed ^g

Compound: O=C1OC(c2cc(I)c(O)c(I)c2)(c2c(I)cc(O)cc2I)c2ccccc21 (stereo not shown) [tetraiodophenolphthalein]
diameter of aggregates [2]: approximately 150 nm

Compound: CC(=O)c1c(O)c(C)c(O)c(Cc2c(O)c3c(c(C(=O)/C=C/c4ccccc4)c2O)OC(C)(C)C=C3)c1O [Rottlerin, rottlerin]
kinase selectivity (eEF-2K [9]): nonspecific inhibitor of multiple protein kinases

The next lines start with results.

IC50 (ERK2): 70 µM
Hill coefficient (ERK2; 2 nM ERK2, 500 µM ATP (data not shown)): 3.6
effect on phosphorylation of wheat germ eEF2 (eEF-2K [7]; NH125 12.5 – 50 µM (Figure S3)): inhibition is observed
Hill coefficient (TRPM7): 1.6
Hill coefficient (eEF-2K [8]): 1.0 ± 0.28
Compound: CCCCCCCCCCCCCCCC[n+]1ccn(Cc2ccccc2)c1C.[I-] [NH125, 1-benzyl-3-cetyl-2-methylimidazolium iodide]
levels of eEF-2K and eEF-2 (A549 lung cancer cells): increase
phospho-eEF2 (Thr-56) level (A549 lung cancer cells; versus DMSO): No sign of decrease; also recorded: increased; also recorded: no inhibition was observed; also recorded: did not inhibit
phosphorylation of eEF-2 [3]: induction; also recorded: induce phosphorylation
IC50 (GST-eEF-2K): 0.06 µM
eEF2 phosphorylation in the hippocampus [4]: observable decrease
levels of eEF-2K and eEF-2 [5]: increase
phospho-eEF2 (Thr-56) level ([5]; versus DMSO): No sign of decrease; also recorded: increased; also recorded: no inhibition was observed; also recorded: did not inhibit
resveratrol-induced eEF2 phosphorylation [6]: inhibition
EC50 (cancer cell lines): 1 to 5 µM
effect on the rate of phosphorylation of wheat germ eEF2 (eEF-2K [7]; NH125 0–5 µM, 1 µM eEF2, 7.5 µM ATP, 10 nM eEF-2K): no detectable effect; also recorded: failed to inhibit
levels of eEF-2K and eEF-2 (HEK-293T cells): increase
phospho-eEF2 (Thr-56) level (HEK-293T cells; versus DMSO): No sign of decrease; also recorded: increased; also recorded: no inhibition was observed; also recorded: did not inhibit
phosphorylation of eEF2 (C6 glioma cells): strongly inhibits

Mechanism of inhibition (eEF-2K [1]; [10]): Mixed ^g
Mechanism of inhibition (eEF-2K [1]; varied Pep-S, fixed ATP 50 µM): Competitive ^d
Compound: Ac-RKKYKFNEDAERRRFL-NH2 [Pep-I]

Kd (eEF-2K [1]): 16.2 ± 6.9 µM
Compound: Nc1ncnc2c1ncn2[C@@H]1O[C@H](COP(=O)(O)OP(=O)(O)OP(=O)(O)O)[C@@H](O)[C@H]1O [ATP, adenosine triphosphate]
